We go through 20 molecules from ChEMBL document CHEMBL1124956, “Renin inhibitors based on dipeptide analogues. Incorporation of the hydroxyethylene isostere at the P2/P3 sites” (J Med Chem, 1990).

In the assay the target is T1, Renin (Homo sapiens, UniProt P00797).
T1 sequence (P00797 whole entry): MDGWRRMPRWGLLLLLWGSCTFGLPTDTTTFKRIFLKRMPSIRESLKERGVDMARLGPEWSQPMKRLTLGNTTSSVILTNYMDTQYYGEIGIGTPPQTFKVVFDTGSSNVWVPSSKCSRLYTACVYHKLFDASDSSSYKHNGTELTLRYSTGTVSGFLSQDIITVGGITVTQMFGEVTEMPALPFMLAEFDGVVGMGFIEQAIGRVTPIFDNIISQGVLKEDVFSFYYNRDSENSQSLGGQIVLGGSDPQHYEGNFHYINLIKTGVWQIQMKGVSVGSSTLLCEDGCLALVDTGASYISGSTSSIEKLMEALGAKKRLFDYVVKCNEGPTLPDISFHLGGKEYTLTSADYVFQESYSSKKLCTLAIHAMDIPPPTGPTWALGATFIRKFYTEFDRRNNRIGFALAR
Kind of assay: In vitro inhibitory activity against human renal renin using radioimmunoassay for angiotensin I production. Summed up:
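Purified human renin enzyme, assayed in maleate buffer at pH 6.0. The remaining conditions follow a previously published protocol.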

The molecule `C=C(C[C@H](O)[C@H](CC1CCCCC1)NC(=O)C(CCCCC)CC(O)[C@H](Cc1ccccc1)NC(=O)OC(C)(C)C)C(=O)NCC(C)C` (stereo not given in full) yielded an IC50 of 19 nM.

As for `C=CCCCC(C[C@@H](O)[C@H](Cc1ccccc1)NC(=O)OC(C)(C)C)C(=O)N[C@@H](CC1CCCCC1)[C@@H](O)[C@@H](CO)CC(C)C` (stereo not given in full), the IC50 was found to be 12 nM.

Turning to `C=C(C[C@H](O)[C@H](CC1CCCCC1)NC(=O)C(CC(C)C)NC(=O)[C@H](Cc1ccccc1)NC(=O)OC(C)(C)C)C(=O)NCC(C)C` (stereo not given in full), the IC50 turned out to be 6 nM.

Turning to `C=C(C[C@H](O)[C@H](CC1CCCCC1)NC(=O)C(CCCC)CC(O)[C@H](Cc1ccccc1)NC(=O)OC(C)(C)C)C(=O)NCC(C)C` (stereo not given in full), it took 5.5 nM to reach half-maximal inhibition (IC50).

Molecule `CC(C)C[C@H](C[C@@H](O)[C@H](Cc1ccccc1)NC(=O)OC(C)(C)C)C(=O)N[C@@H](CC1CCCCC1)[C@@H](O)[C@@H](CO)CC(C)C` gave a concentration for half-maximal inhibition (IC50) of 6 nM.

In turn, `C=C(C[C@H](O)[C@H](CC1CCCCC1)NC(=O)C(CC(C)C)CC(O)[C@H](Cc1ccccc1)NC(=O)OC(C)(C)C)C(=O)NCC(C)C` (stereo not given in full) registered an IC50 of 25 nM.

Take `C=C(C[C@H](O)[C@H](CC1CCCCC1)NC[C@H](C)C[C@@H](O)[C@H](Cc1ccccc1)NC(=O)OC(C)(C)C)C(=O)NCC(C)C`: the IC50 was more than 10000 nM.

`C=CCCC[C@@H](C[C@@H](O)[C@H](Cc1ccccc1)NC(=O)OC(C)(C)C)C(=O)N[C@@H](CC1CCCCC1)[C@@H](O)CC(=C)C(=O)NCC(C)C`: the midpoint of inhibition, the IC50, lay at 8 nM.

Molecule `C=C(C[C@H](O)[C@H](CC1CCCCC1)NC(=O)[C@@H](C)C[C@@H](O)[C@H](Cc1ccccc1)NC(=O)OC(C)(C)C)C(=O)NCC(C)C` displayed an IC50 of 100 nM.

In the case of `C=C(C[C@H](O)[C@H](CC1CCCCC1)NC(=O)[C@@H](C[C@@H](O)[C@H](Cc1ccccc1)NC(=O)OC(C)(C)C)Cn1ccnn1)C(=O)NCC(C)C`, the IC50 was 95 nM.

As to `C=C(C[C@H](O)[C@H](CC1CCCCC1)NC(=O)[C@H](C)C[C@@H](O)[C@H](Cc1ccccc1)NC(=O)OC(C)(C)C)C(=O)NCC(C)C`, it took 20 nM to reach half-maximal inhibition (IC50).

Consider `C=CCCC[C@H](C[C@@H](O)[C@H](Cc1ccccc1)NC(=O)OC(C)(C)C)C(=O)N[C@@H](CC1CCCCC1)[C@@H](O)CC(=C)C(=O)NCC(C)C`, for which the IC50 amounted to 1 nM.

Take `C=C(C[C@H](O)[C@H](CC1CCCCC1)NC(=O)[C@@H](C[C@H](O)[C@H](Cc1ccccc1)NC(=O)OC(C)(C)C)Cn1ccnn1)C(=O)NCC(C)C`: inhibition was half-maximal at 2700 nM (IC50).

Molecule `C=C(C[C@H](O)[C@H](CC1CCCCC1)NC(=O)C(Cc1c[nH]cn1)NC(=O)[C@H](Cc1ccccc1)NC(=O)OC(C)(C)C)C(=O)NCC(C)C` (stereo not given in full) registered a concentration for half-maximal inhibition (IC50) of 2 nM.

For the molecule `C=C(C[C@H](O)[C@H](CC1CCCCC1)NC(=O)C(CCCCCC)CC(O)[C@H](Cc1ccccc1)NC(=O)OC(C)(C)C)C(=O)NCC(C)C` (stereo not given in full), inhibition was half-maximal at 70 nM (IC50).

The molecule `C=C(C[C@H](O)[C@H](CC1CCCCC1)NC(=O)[C@H](C)C[C@H](O)[C@H](Cc1ccccc1)NC(=O)OC(C)(C)C)C(=O)NCC(C)C` returned a 50% inhibitory concentration (IC50) of 3000 nM.

On to `C=C(C[C@H](O)[C@H](CC1CCCCC1)NC(=O)C(C)NC(=O)[C@H](Cc1ccccc1)NC(=O)OC(C)(C)C)C(=O)NCC(C)C` (stereo not given in full), for which half-maximal inhibition (IC50) was put at 10 nM.

Consider `C=CCCCC(NC(=O)[C@H](Cc1ccccc1)NC(=O)OC(C)(C)C)C(=O)N[C@@H](CC1CCCCC1)[C@@H](O)CC(=C)C(=O)NCC(C)C` (mixture of isomers), for which 18 nM corresponded to half-maximal inhibition (IC50).

Regarding `C=C(C[C@H](O)[C@H](CC1CCCCC1)NC(=O)C(CCCC)NC(=O)[C@H](Cc1ccccc1)NC(=O)OC(C)(C)C)C(=O)NCC(C)C` (mixture of isomers), the IC50 was 2 nM.

Take `C=C(C[C@H](O)[C@H](CC1CCCCC1)NC(=O)C(C)CC(O)[C@H](Cc1ccccc1)NC(=O)OC(C)(C)C)C(=O)NCC(C)C` (single isomer, unassigned): the IC50 was found to be 20 nM.
